Laboratory results as given in ChEMBL document CHEMBL1141166, “2-[(Carboxymethyl)sulfanyl]-4-oxo-4-arylbutanoic acids selectively suppressed proliferation of neoplastic human HeLa cells. A SAR/QSAR study” (J Med Chem, 2005).
pIC50: −log10 of the molar value.

Legend:
[1] = Partition coefficient (logP); format: physicochemical; conditions: octanol/water
Summary of the method: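 Calculated rather than measured: log P (n-octanol/water) estimated by Crippen's fragmentation method.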

[2] = tested on: HeLa; assay: Inhibitory concentration inducing 50% decrease in HeLa cell survival; format: functional, cell-based; conditions: Homo sapiens
Summary of the method: (§1)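 HeLa cells seeded at 2000/well and left 20 h, then exposed to five concentrations (final 3.12 to 50 or 100 μM/L, diluted from a 10 mM/L DMSO stock) in triplicate for 72 h. Medium was RPMI 1640 without phenol red with 10% FBS and 25 mM HEPES, pH 7.2. Survival by MTT: 4 h at 37 °C, SDS lysis, A570. Blank was subtracted and values taken as % of untreated control. IC50 is the concentration giving 50% survival loss.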

[3] = tested on: HeLa; assay: Observed concentration that required to induce 50% decrease in HeLa cell survival; format: functional, cell-based; conditions: Homo sapiens, read-out: Log 1/IC50 (converted); summary of the method: as §1
[4] = tested on: PBMC (Homo sapiens); assay: Selectivity index that required to induce 50% decrease in PBMC (healthy human's peripheral blood cells) cells survival
[5] = tested on: PBMC+PHA (Homo sapiens); assay: Selectivity index that required to induce 50% decrease in PBMC+PHA (healthy human's peripheral blood cells) cells survival
[6] = tested on: PBMC (Homo sapiens); assay: Inhibitory concentration that required to induce 50% decrease in PBMC (healthy human's peripheral blood cells) cells survival
[7] = tested on: PBMC+PHA (Homo sapiens); assay: Inhibitory concentration that required to induced a 50% decrease in PBMC+PHA (healthy human's peripheral blood cells) cells survival
[8] = tested on: PBMC+PHA (Homo sapiens); assay: Inhibitory concentration that required to Induced a 50% decrease in PBMC+PHA (healthy human's peripheral blood cells) cells survival
[9] = tested on: PBMC (Homo sapiens); assay: Inhibitory concentration that required to Induced a 50% decrease in PBMC (healthy human's peripheral blood cells) cells survival
[10] = tested on: PBMC+PHA (Homo sapiens); assay: Inhibitory concentration that required to induce 50% decrease in PBMC+PHA (healthy human's peripheral blood cells) cells survival

| SMILES | logP [1] | pIC50 [2] | IC50 [3] | Si [4] | Si [5] | pIC50 [6] | pIC50 [7] | pIC50 [8] | pIC50 [9] | pIC50 [10] |
| --- | --- | --- | --- | --- | --- | --- | --- | --- | --- | --- |
| CC(C)c1ccc(C(=O)CC(SCC(=O)O)C(=O)O)c(C(C)C)c1 (stereo not drawn) | 3.18 | 5.96 | 1.1 µM | 6.17 | 6.49 | 5.17 | 5.15 | – | – | – |
| CC(C)c1ccc(C(=O)CC(SCC(=O)O)C(=O)O)cc1 (stereo not drawn) | 1.94 | 5.48 | 3.33 µM | – | – | – | – | – | – | – |
| CC(C)(C)c1ccc(C(C)(C)C)c(C(=O)CC(SCC(=O)O)C(=O)O)c1 (stereo not drawn) | 4.12 | 5.36 | 4.36 µM | 10 | 8.5 | 4.36 | – | 4.43 | – | – |
| Cc1ccc(C(=O)CC(SCC(=O)O)C(=O)O)cc1 (stereo not drawn) | 1.2 | 4.76 | 17.3 µM | – | – | – | – | – | – | – |
| CC(C)c1cc(C(C)C)c(C(=O)CC(SCC(=O)O)C(=O)O)c(C(C)C)c1 (stereo not drawn) | 4.41 | 5.78 | 1.66 µM | 2 | 2.58 | – | – | 5.32 | 5.48 | – |
| Cc1ccc(C)c(C(=O)CC(SCC(=O)O)C(=O)O)c1 (stereo not drawn) | 1.68 | 5.57 | 2.68 µM | – | – | – | – | – | – | – |
| CCc1cc(CC)c(C(=O)CC(SCC(=O)O)C(=O)O)c(CC)c1 (stereo not drawn) | 3.42 | 6.06 | 0.879 µM | 21.56 | 22.63 | – | – | 4.70 | 4.72 | – |
| Cc1ccc(C(=O)CC(SCC(=O)O)C(=O)O)c(Cl)c1 (stereo not drawn) | 1.75 | 5.33 | 4.73 µM | – | – | – | – | – | – | – |
| CC(C)(C)c1ccc(C(=O)CC(SCC(=O)O)C(=O)O)cc1 (stereo not drawn) | 2.41 | 5.86 | 1.39 µM | – | – | – | – | – | – | – |
| Cc1ccc(C(=O)CC(SCC(=O)O)C(=O)O)c(C)c1 (stereo not drawn) | 1.68 | 5.42 | 3.83 µM | – | – | – | – | – | – | – |
| CC(C)c1ccc(C(C)C)c(C(=O)CC(SCC(=O)O)C(=O)O)c1 (stereo not drawn) | 3.18 | 6.19 | 0.644 µM | 20.65 | 24.33 | 4.88 | – | – | – | 4.80 |
| COc1ccc(C(=O)CC(SCC(=O)O)C(=O)O)c(OC)c1OC (stereo not drawn) | 0.33 | 4.53 | 29.5 µM | – | – | – | – | – | – | – |
| Cc1ccc(C(=O)CC(SCC(=O)O)C(=O)O)cc1C (stereo not drawn) | 1.68 | 5.42 | 3.81 µM | – | – | – | – | – | – | – |
| O=C(O)CSC(CC(=O)c1ccc(Cl)cc1)C(=O)O (stereo not drawn) | 1.27 | 4.76 | 17.3 µM | – | – | – | – | – | – | – |
| CCCCc1ccc(C(=O)CC(SCC(=O)O)C(=O)O)cc1 (stereo not drawn) | 2.45 | 5.72 | 1.91 µM | – | – | – | – | – | – | – |
| O=C(O)CS [THIOGLYCOLIC ACID] | – | < 3.70 | – | – | – | < 3.70 | – | – | – | < 3.70 |
| O=C(O)CSC(CC(=O)c1ccc(Br)cc1)C(=O)O (stereo not drawn) | 1.54 | 5.02 | 9.51 µM | – | – | – | – | – | – | – |
| CCCCCCCCCCCCc1ccc(C(=O)CC(SCC(=O)O)C(=O)O)cc1 (stereo not drawn) | 5.79 | 5.77 | 1.71 µM | – | – | – | – | – | – | – |
| O=C(O)CSC(CC(=O)c1ccccc1)C(=O)O (stereo not drawn) | 0.71 | 4.82 | 15 µM | – | – | – | – | – | – | – |
| O=C(O)CSC(CC(=O)c1ccc(F)cc1)C(=O)O (stereo not drawn) | 0.87 | 4.68 | 20.7 µM | – | – | – | – | – | – | – |
| CCc1ccc(C(=O)CC(SCC(=O)O)C(=O)O)cc1 (stereo not drawn) | 1.61 | 5.32 | 4.79 µM | – | – | – | – | – | – | – |
